Screening data from PubChem BioAssay.
DNMT1 block: DNMT1 (human) enzyme inhibition. P26358. AID 588458. 360,000 compounds, 0.83% hits. DNMT1 molecular beacon, Hinp1I cleavage, fluorescence. inhibition (reported as % activation of signal), % at 10 µM; in the data active means inhibition above about 50%
Rpn11 block: inhibitors of human proteasome Rpn11; O00487; human 26S proteasome, Ub4-pepOG fluorescence polarization; 20S core pre-blocked with epoxomicin; inhibition, % at 20 µM; 360,000 compounds, 0.59% hits;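 active means inhibition at 20 µM, scaled to each plate's controls, above about 33%, limit read from the data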
Scp-1 inhibitor: inhibitors of human Scp-1 phosphatase. Recombinant Scp1, phosphopeptide, malachite green phosphate absorbance. inhibition, % at 20 µM. 340,000 compounds, 0.88% hits;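 active means inhibition above about 50% at 20 µM, limit read from the data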;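 further: plate controls were DMSO wells with enzyme for no effect and wells lacking enzyme for full effect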
Target sequence (Q9GZU7 76-261 limits assumed): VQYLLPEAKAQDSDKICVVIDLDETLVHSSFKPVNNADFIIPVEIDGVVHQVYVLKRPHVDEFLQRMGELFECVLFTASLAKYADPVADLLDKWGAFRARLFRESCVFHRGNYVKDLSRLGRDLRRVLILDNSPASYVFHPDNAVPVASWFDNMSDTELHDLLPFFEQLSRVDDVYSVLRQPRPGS
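System: truncated SCP-1 phosphatase (76-261aa); medium: Tris acetate buffer pH 5.5 with MgCl2 and Tween-20; incubation: 45 min room-temperature reaction, 5 min colour, 30 min stabiliser; compound: single 20 µM dose, 1% DMSO; reagent: Phosphorylated 17-residue peptide substrate; read-out: % inhibition at 20 µM; technique: colorimetric free-phosphate detection, absorbance 630 nm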
STEP block: STEP (human) phosphatase inhibition; P54829; recombinant STEP, OMFP fluorogenic substrate, fluorescence; inhibition, % at 20 µM; 360,000 compounds, 0.25% hits; AID 588621;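 active means inhibition at 20 µM, scaled per plate between control wells, above about 37%, limit read from the data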;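 further: 0% = DMSO with enzyme and substrate and 100% = substrate only without enzyme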
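material = STEP tyrosine phosphatase | reagent = fluorogenic phosphatase substrate OMFP at 25 µM final | doses = single compound dose of 20 µM, 1% DMSO final | schedule = 20 min reaction, room temperature, in the dark | measured by = fluorescence, 480/540 nm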
LMPTP inh: blocks human LMPTP phosphatase. recombinant LMPTP-A, OMFP fluorogenic substrate, fluorescence intensity. P24666. inhibition, % at 20 µM. 360,000 compounds, 0.22% hits;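 active means compounds that cut the enzyme signal by at least half of the control window in the single-dose screen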;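 further: plate controls were DMSO wells with enzyme plus substrate for no effect and substrate without enzyme for full effect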
Target sequence (P24666 whole entry, looked up): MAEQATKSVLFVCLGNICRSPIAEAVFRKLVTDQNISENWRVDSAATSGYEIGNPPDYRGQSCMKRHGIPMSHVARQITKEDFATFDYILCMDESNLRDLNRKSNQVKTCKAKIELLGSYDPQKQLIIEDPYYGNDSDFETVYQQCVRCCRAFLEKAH
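Test system: LMPTP-A, protein tyrosine phosphatase of low molecular weight; Input: 0.625 nM enzyme; Incubation: 50 min dark incubation at room temperature; Signal: endpoint fluorescence intensity from OMFP dephosphorylation; Read-out basis: % inhibition versus control wells.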
SUMO1-SIM PPI: alters human SUMO1 binding to SIM partners; inhibition, % at 20 µM; 360,000 compounds, 0.33% hits; AID 602429; SUMO1 binding to a labelled peptide, TR-FRET, 1 h; in the data active means inhibition above about 37%
Target sequence (P63165 whole entry, looked up): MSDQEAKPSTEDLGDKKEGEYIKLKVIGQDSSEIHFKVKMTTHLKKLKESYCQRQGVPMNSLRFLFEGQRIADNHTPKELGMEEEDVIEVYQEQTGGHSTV
DNMT1 confirm: DNMT1 inhibition confirmation, single concentration; shares compounds with DNMT1 block; DNMT1 molecular beacon HinP1I cleavage, fluorescence; inhibition, % at 10 µM; 2,300 compounds, 8% hits; AID 602385;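 active means average inhibition of at least 30% in the single-concentration confirmation test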
DNMT1 interf: shows spectral interference in the DNMT1 beacon assay; shares compounds with DNMT1 block; DNMT1 molecular beacon spectral interference counterscreen, fluorescence 485/520; activation (fluorescence interference), % at 10 µM; 2,300 compounds, 1% hits; AID 602387;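 active means activation of at least 30% at 10 µM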;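 further: DNMT1 catalytic domain with a HinP1I cleavage step and a FAM/dabcyl DNA beacon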
An asterisk follows results filed as active; / = not tested or not shown. A selection: hits, their analogues and other compounds. The true share with any hit is near 2.3%.

SMILES	DNMT1 block	Rpn11 block	Scp-1 inhibitor	STEP block	LMPTP inh	SUMO1-SIM PPI	DNMT1 confirm	DNMT1 interf
CN(C)C(CNC(=O)CCCN1C(=O)c2cccc3cccc(c23)C1=O)c1ccccc1 (stereo unspecified)	8	0	-10	0	1	-31	/	/
O=C(Nc1ccccc1)c1cn2ccccc2n1	5	-7	-1	0	3	1	/	/
CC(=O)c1ccc(NC(=O)CN2CCN(c3ccccc3)CC2)cc1	-7	-5	-7	1	-2	6	/	/
CCOC(=O)C1(CCCc2ccccc2)CCN(C(=O)c2cncs2)CC1	3	-3	-10	2	0	-3	/	/
N#Cc1nc(-c2ccc(OCc3ccc(Cl)cc3)cc2)oc1N1CCC(C(N)=O)CC1	67*	35	0	8	3	71*	-1	2
O=C(CCNS(=O)(=O)c1ccc(Br)cc1)N1CCCCCCC1	1	4	5	0	3	1	/	/
NC(=S)N/N=C/c1coc2c(ccc3ccccc32)c1=O	55*	25	-6	-2	16	2	2	-7
COc1cc(CNCC(C)C)cc(Br)c1OCC(=O)Nc1ccccc1	87*	-7	-2	1	0	0	3	4
CCn1ccnc1CN(C)Cc1cn(-c2ccc(C)cc2)nc1-c1ccc(F)cc1	60*	-5	-4	3	2	-1	2	6
COc1ccc(-c2csc(Nc3ccc(S(N)(=O)=O)cc3)n2)cc1OC	63*	0	10	-3	2	33	4	14
Nc1c(C(=O)NCc2ccccc2)c2nc3ccccc3nc2n1-c1ccc2c(c1)OCO2	56*	-2	-5	-4	1	14	1	2
CC(=O)Nc1ccc(NC(=O)c2cc(-c3ccc(C)c(C)c3O)n[nH]2)cc1	-12	4	-19	0	0	6	/	/
O=C(COC(=O)COc1cccc(C(F)(F)F)c1)NC(=O)NC1CCCCC1	0	-2	-6	-3	1	6	/	/
O=C(Cn1cnc2cc([N+](=O)[O-])ccc2c1=O)NCc1ccccc1	-2	-1	-5	2	-1	-18	/	/
CC(=O)c1ccc(NC(=O)CSc2ccc(-c3ccc(-n4cccn4)cc3)nn2)cc1	71*	3	-5	4	4	6	3	0
COc1ccc(S(=O)(=O)N2CCCC2CNC(=O)C(=O)Nc2ccc(C)cc2)cc1 (stereo unspecified)	-3	-2	-9	-2	0	8	/	/
COc1ccc2nc(NC(=O)c3cccc(-c4cc5ccccc5oc4=O)c3)sc2c1	58*	0	0	2	15	-1	2	-5
CC(C)NC(=O)C(=O)NNC(=O)CCc1ccccc1	-2	0	-1	2	-1	3	/	/
C=CCn1c(SCC(=O)c2[nH]c(C)c(C(=O)OCC)c2C)nc2scc(-c3ccccc3)c2c1=O	57*	-2	-10	4	1	-4	1	2
Cc1cccc2c(N=NC(=O)c3ccc(NS(=O)(=O)c4cccs4)cc3)c(O)[nH]c12	87*	-9	5	-4	2	-5	19	-4
CCCNC(=O)C1(S(=O)(=O)c2ccccc2)CC=CC1	92*	-9	-6	-3	-2	-3	2	2
CCOc1ccc(S(=O)(=O)Nc2cccc(C(=O)NCCCn3ccnc3)c2)cc1	4	4	-2	-2	-2	-7	/	/
COc1ccc2cc(/C=N/NC(=O)CSCc3ccc([N+](=O)[O-])cc3)c(Cl)nc2c1	64*	33	-8	-2	1	4	6	1
CCn1c(=O)c([N+](=O)[O-])c(NC2CCS(=O)(=O)C2)c2ccccc21 (stereo unspecified)	4	-4	-11	-1	0	-3	/	/
CNc1ccc([N+](=O)[O-])cc1-c1nc2ccccc2[nH]c1=O	51*	6	15	4	4	6	1	-5
SMILES	DNMT1 block	Rpn11 block	Scp-1 inhibitor	STEP block	LMPTP inh	SUMO1-SIM PPI	DNMT1 confirm	DNMT1 interf
Cc1ccc2[nH]c(C)c(/C=C/c3cc[n+](C)cc3)c2c1	10	/	12	-15	6	-173	/	/
Cc1cc(C)cc(-n2nnnc2SCC(=O)N2CCOCC2)c1	79*	5	1	1	0	4	0	4
[O-][n+]1c2ccccc2[n+]([O-])c2cc(O)ccc21	56*	-32	57*	11	20	21	2	1
CCOC(=O)C1=C(C)N(CCO)C(=O)NC1c1cccc(O)c1 (stereo unspecified)	2	4	-11	1	0	0	/	/
CC(CCc1ccccc1)NCC(O)COc1ccccc1 (stereo unspecified)	3	-3	-9	-2	-2	0	/	/
N/C(=N\OC(=O)CC1CCCCC1)c1ccc(Cl)cc1	1	-2	-7	3	2	3	/	/
O=C(COc1ccc(Cl)cc1Cl)NN=C1c2ccccc2-c2ccccc21	87*	-7	-9	4	8	13	1	0
O=C(CNC(=O)c1ccco1)NCC(=O)OCc1ccc(Cl)cc1Cl	66*	-3	-7	0	-1	6	1	5
Cc1ccc2cc3cc(C(=O)NCc4ccc5c(c4)OCO5)oc3nc2c1	54*	3	9	2	8	-1	0	-8
O=C(CNC(=S)N(Cc1ccccc1)Cc1ccccc1F)NCCc1ccc(Cl)cc1	-6	-5	1	1	5	-1	/	/
COc1ccc(C(O)c2nc(-c3cccc(C(=O)O)c3)cs2)cc1 (stereo unspecified)	3	1	/	-2	-2	5	/	/
O=C(O)c1ccccc1-c1ccccc1C(=O)Nc1ccc(-c2nc3cc(Cl)ccc3o2)cc1	-3	4	-3	0	1	26	/	/
CCNC(=O)C/C(C)=N/NC(=O)C(=O)Nc1ccc(CC)cc1	-2	-2	-5	4	-1	3	/	/
O=C(NC1CCCCC1)C(c1ccc(F)cc1)N(CCc1ccccc1)C(=O)CN1C(=O)c2ccccc2S1(=O)=O (stereo unspecified)	59*	-26	-6	-1	1	-2	5	2
Cc1cccc(C)c1-n1nnnc1C(c1cccc2ccccc12)N1CCN(C/C=C/c2ccccc2)CC1 (stereo unspecified)	0	2	/	6	10	-2	/	/
COc1ccc(-c2nnc(SCC(=O)NCc3cccs3)n2C)cc1	6	-2	-5	0	-1	-2	/	/
Cc1ccc(Cn2c(=N)c(C(=O)NCc3ccco3)cc3c(=O)n4ccccc4nc32)cc1	82*	-5	33	5	59*	-5	3	-5
